Experimental data from ChEMBL document CHEMBL4351000, “Inhibitory selectivity among class I HDACs has a major impact on inflammatory gene expression in macrophages” (Eur J Med Chem, 2019).
Calls of active or inactive are those of the source. The calls are words filed in the database; no cut-off is given here.

Key:
Homo sapiens [1] = species: Homo sapiens; experiment: Selectivity ratio of IC50 for human recombinant C-terminal His-tagged HDAC3/NCOR2 to IC50 for human recombinant C-terminal His/FLAG-tagged HDAC1
Procedure, shortened: (§1)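 Fluorogenic assay using human recombinant HDAC1 (FLAG/His), HDAC2 (FLAG) or HDAC3/NcoR2 (His) in pH 8.0 Tris buffer with NaCl, KCl, MgCl₂, 0.01% Triton-X and 1 mg/mL BSA. Enzyme, inhibitor dilutions and Boc-Lys(ε-Ac)-AMC were incubated 90 min at 37 °C. Trypsin/200 μM vorinostat stop solution was added for 30 min, then fluorescence read (ex 370/em 460 nm). IC50s came from curve fits; the ratio is HDAC3 IC50 over HDAC2 or HDAC1 IC50.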

Histone deacetylase 1 = Histone deacetylase 1 (Homo sapiens, UniProt Q13547); experiment: Inhibition of human recombinant C-terminal His/FLAG-tagged HDAC1 using Boc-Lys-(epsilon-Ac)-AMC as fluorogenic substrate incubated for 90 mins by fluorescence based assay
Histone deacetylase 1, sequence (Q13547 whole entry): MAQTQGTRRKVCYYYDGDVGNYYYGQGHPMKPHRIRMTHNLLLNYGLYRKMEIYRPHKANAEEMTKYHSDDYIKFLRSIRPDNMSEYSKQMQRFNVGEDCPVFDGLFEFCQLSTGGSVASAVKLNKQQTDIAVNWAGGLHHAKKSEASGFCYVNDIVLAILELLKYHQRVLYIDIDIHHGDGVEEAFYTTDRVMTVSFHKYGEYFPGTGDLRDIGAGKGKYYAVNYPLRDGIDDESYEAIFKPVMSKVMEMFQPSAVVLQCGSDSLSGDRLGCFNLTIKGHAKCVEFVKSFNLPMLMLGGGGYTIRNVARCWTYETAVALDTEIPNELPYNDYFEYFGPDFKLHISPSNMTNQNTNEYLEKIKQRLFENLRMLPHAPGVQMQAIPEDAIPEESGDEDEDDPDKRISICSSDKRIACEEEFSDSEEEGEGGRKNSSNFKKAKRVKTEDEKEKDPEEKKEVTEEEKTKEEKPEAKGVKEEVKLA

Homo sapiens [2] = species: Homo sapiens; experiment: Selectivity ratio of IC50 for human recombinant C-terminal His-tagged HDAC3/NCOR2 to IC50 for human recombinant C-terminal FLAG-tagged HDAC2; procedure, shortened: as §1
[3] = biological target: Histone deacetylase 3/Nuclear receptor corepressor 2 (HDAC3/NCoR2) (Homo sapiens, UniProt O15379); experiment: Inhibition of human recombinant C-terminal His-tagged HDAC3/NCOR2 using Boc-Lys-(epsilon-Ac)-AMC as fluorogenic substrate incubated for 90 mins by fluorescence based assay; assay type: protein-complex assay
Histone deacetylase 3/Nuclear receptor corepressor 2 (HDAC3/NCoR2), sequence (O15379 whole entry): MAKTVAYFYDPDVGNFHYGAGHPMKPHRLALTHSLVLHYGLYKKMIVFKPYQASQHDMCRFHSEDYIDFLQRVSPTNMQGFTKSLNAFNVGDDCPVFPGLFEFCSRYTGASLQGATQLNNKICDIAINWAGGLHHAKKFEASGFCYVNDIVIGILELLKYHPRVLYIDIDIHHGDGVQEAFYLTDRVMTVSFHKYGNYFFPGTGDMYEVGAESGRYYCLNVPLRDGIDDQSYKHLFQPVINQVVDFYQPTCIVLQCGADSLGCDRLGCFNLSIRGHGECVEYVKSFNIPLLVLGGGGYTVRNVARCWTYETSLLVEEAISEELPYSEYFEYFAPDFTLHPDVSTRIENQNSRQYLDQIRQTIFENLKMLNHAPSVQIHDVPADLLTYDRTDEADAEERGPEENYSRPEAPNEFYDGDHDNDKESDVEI
Histone deacetylase 3/Nuclear receptor corepressor 2 (HDAC3/NCoR2), sequence (Q9Y618 whole entry, further chain): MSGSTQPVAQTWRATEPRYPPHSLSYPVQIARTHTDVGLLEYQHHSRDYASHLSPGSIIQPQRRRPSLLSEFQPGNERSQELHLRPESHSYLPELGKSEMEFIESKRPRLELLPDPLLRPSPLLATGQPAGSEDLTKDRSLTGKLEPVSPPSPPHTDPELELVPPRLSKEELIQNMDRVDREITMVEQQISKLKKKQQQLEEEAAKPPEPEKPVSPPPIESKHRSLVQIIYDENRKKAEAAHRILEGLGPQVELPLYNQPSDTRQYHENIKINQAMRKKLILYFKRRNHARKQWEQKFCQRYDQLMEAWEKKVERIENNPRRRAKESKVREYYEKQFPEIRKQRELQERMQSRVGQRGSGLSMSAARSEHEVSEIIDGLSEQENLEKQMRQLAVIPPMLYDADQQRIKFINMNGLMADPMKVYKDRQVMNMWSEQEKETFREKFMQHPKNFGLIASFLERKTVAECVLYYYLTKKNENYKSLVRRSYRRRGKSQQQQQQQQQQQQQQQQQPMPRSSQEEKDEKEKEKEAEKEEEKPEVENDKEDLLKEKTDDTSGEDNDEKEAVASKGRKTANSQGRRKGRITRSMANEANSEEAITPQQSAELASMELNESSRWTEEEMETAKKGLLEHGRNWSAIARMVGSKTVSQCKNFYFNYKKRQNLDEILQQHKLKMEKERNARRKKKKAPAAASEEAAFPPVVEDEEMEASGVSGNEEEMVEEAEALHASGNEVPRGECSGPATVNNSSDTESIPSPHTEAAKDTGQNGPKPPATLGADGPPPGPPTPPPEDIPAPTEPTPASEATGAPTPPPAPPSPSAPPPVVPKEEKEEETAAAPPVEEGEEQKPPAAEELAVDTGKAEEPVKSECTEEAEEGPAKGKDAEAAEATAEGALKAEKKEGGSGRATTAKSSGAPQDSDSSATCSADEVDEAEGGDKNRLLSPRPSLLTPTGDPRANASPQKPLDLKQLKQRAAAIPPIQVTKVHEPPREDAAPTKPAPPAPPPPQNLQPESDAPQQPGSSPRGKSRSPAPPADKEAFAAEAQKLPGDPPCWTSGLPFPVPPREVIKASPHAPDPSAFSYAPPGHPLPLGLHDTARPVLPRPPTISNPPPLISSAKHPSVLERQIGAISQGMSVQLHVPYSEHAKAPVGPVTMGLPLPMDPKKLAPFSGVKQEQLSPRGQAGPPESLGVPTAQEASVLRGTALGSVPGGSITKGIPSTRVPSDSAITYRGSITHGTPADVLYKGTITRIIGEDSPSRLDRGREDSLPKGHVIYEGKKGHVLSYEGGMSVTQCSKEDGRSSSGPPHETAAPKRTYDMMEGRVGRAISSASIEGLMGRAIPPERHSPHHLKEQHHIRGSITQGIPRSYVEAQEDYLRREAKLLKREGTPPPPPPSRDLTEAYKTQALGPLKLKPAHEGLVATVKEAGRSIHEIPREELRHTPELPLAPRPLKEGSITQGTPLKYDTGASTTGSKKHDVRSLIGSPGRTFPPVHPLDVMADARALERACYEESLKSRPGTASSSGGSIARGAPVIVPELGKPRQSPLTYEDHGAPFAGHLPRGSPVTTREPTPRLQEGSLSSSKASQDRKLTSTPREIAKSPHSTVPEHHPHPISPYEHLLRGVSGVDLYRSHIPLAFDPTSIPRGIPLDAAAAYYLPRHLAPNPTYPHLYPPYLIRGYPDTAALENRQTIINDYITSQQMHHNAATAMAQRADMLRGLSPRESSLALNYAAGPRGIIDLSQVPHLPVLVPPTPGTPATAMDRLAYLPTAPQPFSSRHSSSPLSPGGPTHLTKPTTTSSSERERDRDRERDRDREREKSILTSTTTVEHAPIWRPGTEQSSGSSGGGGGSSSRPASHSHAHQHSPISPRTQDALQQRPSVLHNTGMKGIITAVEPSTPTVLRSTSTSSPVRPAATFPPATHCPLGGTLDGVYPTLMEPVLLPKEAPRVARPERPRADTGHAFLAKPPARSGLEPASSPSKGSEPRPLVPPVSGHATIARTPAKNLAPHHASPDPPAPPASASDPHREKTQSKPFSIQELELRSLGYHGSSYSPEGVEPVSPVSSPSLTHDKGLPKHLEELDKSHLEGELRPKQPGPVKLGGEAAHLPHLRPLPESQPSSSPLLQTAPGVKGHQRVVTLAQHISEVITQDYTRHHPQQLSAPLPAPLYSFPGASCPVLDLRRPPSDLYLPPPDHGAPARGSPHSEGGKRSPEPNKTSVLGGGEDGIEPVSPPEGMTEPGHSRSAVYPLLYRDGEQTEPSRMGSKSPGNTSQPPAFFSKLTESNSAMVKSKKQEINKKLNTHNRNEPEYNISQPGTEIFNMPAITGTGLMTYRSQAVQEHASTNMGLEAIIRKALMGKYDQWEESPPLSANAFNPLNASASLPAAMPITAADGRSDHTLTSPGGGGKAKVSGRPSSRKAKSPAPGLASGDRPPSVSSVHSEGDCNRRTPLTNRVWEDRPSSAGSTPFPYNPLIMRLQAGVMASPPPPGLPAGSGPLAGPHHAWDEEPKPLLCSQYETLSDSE

Histone deacetylase 2 = Histone deacetylase 2 (Homo sapiens, UniProt Q92769); experiment: Inhibition of human recombinant C-terminal FLAG-tagged HDAC2 using Boc-Lys-(epsilon-Ac)-AMC as fluorogenic substrate incubated for 90 mins by fluorescence based assay
Histone deacetylase 2, sequence (Q92769 whole entry): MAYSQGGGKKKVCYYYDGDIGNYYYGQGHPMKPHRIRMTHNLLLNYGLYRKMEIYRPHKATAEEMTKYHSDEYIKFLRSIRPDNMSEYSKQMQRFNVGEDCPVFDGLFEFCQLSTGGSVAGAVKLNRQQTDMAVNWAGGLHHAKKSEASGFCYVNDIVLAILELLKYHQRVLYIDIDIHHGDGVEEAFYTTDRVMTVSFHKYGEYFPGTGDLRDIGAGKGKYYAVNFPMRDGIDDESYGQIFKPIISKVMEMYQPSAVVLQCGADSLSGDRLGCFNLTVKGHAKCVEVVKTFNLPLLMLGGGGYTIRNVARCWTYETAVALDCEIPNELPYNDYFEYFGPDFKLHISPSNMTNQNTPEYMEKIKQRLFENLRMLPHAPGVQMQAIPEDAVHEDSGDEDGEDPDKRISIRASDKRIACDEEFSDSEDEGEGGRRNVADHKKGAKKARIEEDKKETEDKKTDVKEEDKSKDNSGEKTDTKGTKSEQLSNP

RAW264.7 = experiment: Cytotoxicity against mouse RAW264.7 cells assessed as cell viability at 1 to 5 uM incubated for 24 hrs by MTS assay; assay type: cell-based; conditions: raw264.7, 24 h
Procedure, shortened: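 RAW264.7 macrophages (passage 5–16) were grown in DMEM GlutaMAX with 10% FBS at 37 °C and 5% CO₂, then seeded at 25,000 cells/cm². The next day, medium was replaced with inhibitor-containing medium for 24 h at 37 °C. MTS reagent was added for 2 h at 37 °C in the dark. Absorbance was read at 490 nm and expressed as % of control.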

[4] = biological target: T1, Histone deacetylase 1/2 (Mus musculus) (UniProt O09106+P70288); experiment: Inhibition of HDAC1/2 in LPS/IFNgamma-stimulated mouse RAW264.7 cells assessed as upregulation of IL-10 gene expression at pretreated for 16 hrs followed by LPS stimulation and measured after 4 hrs by RT-qPCR analysis; assay type: cell-based
T1 sequence (O09106 whole entry, looked up): as the sequence (Q13547 whole entry) above, with R8K, D399E, E424D counted along it
T1 sequence (P70288 whole entry, looked up): as the sequence (Q92769 whole entry) above, with V289A, T477P, T480A counted along it
Procedure, shortened: (§2)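 RAW264.7 cells were treated with inhibitor for 20 h in total, with LPS/IFNγ added for the final 4 h; vehicle was a proportional DMSO dilution. Cells were washed twice with DPBS, total RNA was isolated, and IL10, iNOS, IL6 and TNFα transcripts were quantified by RT-qPCR relative to vehicle. Mean ± SD of 2–3 independent experiments.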

[5] = biological target: T1, Histone deacetylase 1/2 (Mus musculus); experiment: Inhibition of HDAC1/2 in LPS/IFNgamma-stimulated mouse RAW264.7 cells assessed as upregulation of TNF-alpha gene expression at pretreated for 16 hrs followed by LPS stimulation and measured after 4 hrs by RT-qPCR analysis; assay type: cell-based; procedure, shortened: as §2
[6] = biological target: T1, Histone deacetylase 1/2 (Mus musculus); experiment: Inhibition of HDAC1/2 in LPS/IFNgamma-stimulated mouse RAW264.7 cells assessed as upregulation of IL-6 gene expression at pretreated for 16 hrs followed by LPS stimulation and measured after 4 hrs by RT-qPCR analysis; assay type: cell-based; procedure, shortened: as §2
[7] = biological target: T1, Histone deacetylase 1/2 (Mus musculus); experiment: Inhibition of HDAC1/2 in LPS/IFNgamma-stimulated mouse RAW264.7 cells assessed as upregulation of iNOS gene expression at pretreated for 16 hrs followed by LPS stimulation and measured after 4 hrs by RT-qPCR analysis; assay type: cell-based; procedure, shortened: as §2
[8] = biological target: T2, Histone deacetylase 3 (Mus musculus) (UniProt O88895); experiment: Inhibition of HDAC3 in LPS/IFNgamma-stimulated mouse RAW264.7 cells assessed as iNOS gene expression at 1 uM pretreated for 16 hrs followed by LPS stimulation and measured after 4 hrs by RT-qPCR analysis; assay type: cell-based; procedure, shortened: as §2
T2 sequence (whole entry): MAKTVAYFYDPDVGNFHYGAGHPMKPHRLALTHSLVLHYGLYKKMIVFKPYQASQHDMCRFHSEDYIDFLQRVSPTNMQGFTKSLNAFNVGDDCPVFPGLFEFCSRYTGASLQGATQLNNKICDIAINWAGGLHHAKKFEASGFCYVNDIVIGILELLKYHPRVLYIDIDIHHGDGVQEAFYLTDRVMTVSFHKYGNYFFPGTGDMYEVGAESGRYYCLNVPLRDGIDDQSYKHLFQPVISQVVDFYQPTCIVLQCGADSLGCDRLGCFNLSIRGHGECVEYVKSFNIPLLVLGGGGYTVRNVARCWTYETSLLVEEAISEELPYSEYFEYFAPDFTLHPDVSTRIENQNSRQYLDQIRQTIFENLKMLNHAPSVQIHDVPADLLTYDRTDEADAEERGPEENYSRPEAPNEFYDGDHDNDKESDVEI

[9] = biological target: T2, Histone deacetylase 3 (Mus musculus); experiment: Inhibition of HDAC3 in LPS/IFNgamma-stimulated mouse RAW264.7 cells assessed as TNF-alpha gene expression at 1 uM pretreated for 16 hrs followed by LPS stimulation and measured after 4 hrs by RT-qPCR analysis; assay type: cell-based; procedure, shortened: as §2
[10] = biological target: T2, Histone deacetylase 3 (Mus musculus); experiment: Inhibition of HDAC3 in LPS/IFNgamma-stimulated mouse RAW264.7 cells assessed as IL-10 gene expression at 1 uM pretreated for 16 hrs followed by LPS stimulation and measured after 4 hrs by RT-qPCR analysis; assay type: cell-based; procedure, shortened: as §2
[11] = biological target: T2, Histone deacetylase 3 (Mus musculus); experiment: Inhibition of HDAC3 in LPS/IFNgamma-stimulated mouse RAW264.7 cells assessed as IL-6 gene expression at 1 uM pretreated for 16 hrs followed by LPS stimulation and measured after 4 hrs by RT-qPCR analysis; assay type: cell-based; procedure, shortened: as §2
[12] = biological target: T2, Histone deacetylase 3 (Mus musculus); experiment: Inhibition of HDAC3 in LPS/IFNgamma-stimulated mouse RAW blue cells assessed as NFkappaB transcriptional activity measured as SEAP activity at 1 to 5 uM pretreated for 16 hrs followed by LPS stimulation and measured after 4 hrs by quanti blue reagent-based reporter gene assay
Procedure, shortened: (§3)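 NF-κB SEAP reporter assay in RAW264.7-derived RAW-Blue cells (passage 4–14), seeded at about 550,000 cells/mL. Cells were pre-incubated with inhibitor for 16 h, then stimulated with 10 ng/mL LPS/IFNγ for 4 h. Supernatant was mixed 1:9 into QUANTI-Blue and incubated 3 h at 37 °C; absorbance was read at 650 nm as % of control. Mean ± SD of 3 independent experiments.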

[13] = biological target: T1, Histone deacetylase 1/2 (Mus musculus); experiment: Inhibition of HDAC1/2 in LPS/IFNgamma-stimulated mouse RAW264.7 cells assessed as upregulation of IL-10 gene expression at 1 to 5 uM pretreated for 16 hrs followed by LPS stimulation and measured after 4 hrs by RT-qPCR analysis; assay type: cell-based; procedure, shortened: as §2
[14] = biological target: Histone deacetylase 1 (Mus musculus) (UniProt O09106); experiment: Inhibition of HDAC1 in LPS/IFNgamma-stimulated mouse RAW blue cells assessed as upregulation of NFkappaB transcriptional activity by measuring increase in SEAP activity at 1 to 5 uM pretreated for 16 hrs followed by LPS stimulation and measured after 4 hrs by quanti blue reagent-based reporter gene assay; procedure, shortened: as §3
Histone deacetylase 1 (Mus musculus), sequence (O09106 whole entry): as the sequence (Q13547 whole entry) above, with R8K, D399E, E424D counted along it

[15] = biological target: T1, Histone deacetylase 1/2 (Mus musculus); experiment: Inhibition of HDAC1/2 in LPS/IFNgamma-stimulated mouse RAW264.7 cells assessed as upregulation of IL-6 gene expression at 1 to 5 uM pretreated for 16 hrs followed by LPS stimulation and measured after 4 hrs by RT-qPCR analysis; assay type: cell-based; procedure, shortened: as §2
[16] = biological target: T1, Histone deacetylase 1/2 (Mus musculus); experiment: Inhibition of HDAC1/2 in LPS/IFNgamma-stimulated mouse RAW264.7 cells assessed as upregulation of TNF-alpha gene expression at 1 to 5 uM pretreated for 16 hrs followed by LPS stimulation and measured after 4 hrs by RT-qPCR analysis; assay type: cell-based; procedure, shortened: as §2
[17] = biological target: T1, Histone deacetylase 1/2 (Mus musculus); experiment: Inhibition of HDAC1/2 in LPS/IFNgamma-stimulated mouse RAW264.7 cells assessed as upregulation of iNOS gene expression at 1 to 5 uM pretreated for 16 hrs followed by LPS stimulation and measured after 4 hrs by RT-qPCR analysis; assay type: cell-based; procedure, shortened: as §2

SMILES | IC50 (Histone deacetylase 1) [µM] | IC50 [3] [µM] | IC50 (Histone deacetylase 2) [µM] | Activity (RAW264.7) | further results
Nc1ccccc1NC(=O)c1ccc(CNC(=O)OCc2cccnc2)cc1 [ENTINOSTAT] |  |  |  | Non-Toxic | 
Nc1ccccc1NC(=O)CCCCCNc1ccccc1 | 1.2 | 0.4 | 1.3 |  | 
Nc1cc(F)ccc1NC(=O)/C=C/c1cnn(C/C=C/c2ccccc2)c1 |  |  |  | Non-Toxic | Activity [8]: inactive; Activity [9]: inactive; Activity [10]: inactive; Activity [11]: inactive; Activity [12]: inactive
Nc1ccccc1NC(=O)CCCCNC(=O)c1ccccc1 |  |  |  | Non-Toxic | 
Nc1ccccc1NC(=O)CCCCCC(=O)c1ccccc1 | 1.9 | 1.2 | 3.7 |  | 

Continued, in another order:

IC50 (Histone deacetylase 1) [µM] | IC50 [3] [µM] | IC50 (Histone deacetylase 2) [µM] | SMILES | Activity (RAW264.7) | further results
3 | 16 | 5.4 | Nc1ccccc1NC(=O)c1ccc(C(=O)Nc2ccccc2)cc1 |  | Ratio IC50 (Homo sapiens [1]): 5.3; Ratio IC50 (Homo sapiens [2]): 3
2.3 | 8.5 | 7 | CC(Nc1ccccc1)c1ccc(C(=O)Nc2ccccc2N)cc1 (stereo not drawn) | Non-Toxic | Ratio IC50 (Homo sapiens [1]): 3.7; Activity [4]: Active; Ratio IC50 (Homo sapiens [2]): 1.2; Activity [5]: Active; Activity [6]: Active; Activity [7]: Active
1 | 0.6 | 1.4 | Nc1ccccc1NC(=O)c1ccc(CNc2ccccc2)cc1 |  | 
1 | 2.8 | 0.5 | CN(Cc1ccc(C(=O)Nc2ccccc2N)cc1)c1ccccc1 |  | 
1.3 | 5 | 4.2 | C[C@@H](Nc1ccccc1)c1ccc(C(=O)Nc2ccccc2N)cc1 | Non-Toxic | Activity [13]: Active; Activity [14]: Active; Activity [15]: Active; Activity [16]: Active; Activity [17]: Active
2.4 | 11 | 8.3 | C[C@H](Nc1ccccc1)c1ccc(C(=O)Nc2ccccc2N)cc1 | Non-Toxic | 
